Data set [1] deals with Mus musculus. Put plainly: Neurotoxicity in mouse assessed at 30 to 300 mg/kg, ip after 0.5 hrs. The settings on record: in vivo. On the set-up: dose 30-300 mg/kg, route intraperitoneal. The format is toxicity, organism-based. The method, boiled down: (§1)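 Mice received 30, 100 or 300 mg/kg intraperitoneally and were examined at 0.5 and 4 h for mortality and neurological deficit, following NINDS screening protocols. Results were recorded as the number of mice showing a deficit over the number treated per dose.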

Data set [2] deals with HL-60. The data set can be described thus: Cytotoxicity against human HL60 cells after 24 hrs. The settings on record: HL-60, 24 h. It is filed as functional. The method, boiled down:
(§2)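 Cells (HGF gingival fibroblasts, HPC pulp cells, HPLF periodontal ligament fibroblasts, HSC-2 and HSC-4 squamous carcinoma, HL-60 promyelocytic leukemia) were exposed to graded concentrations for 24 h, up to a maximum of 400 μM. CC50 is the concentration reducing viable cell number by 50%, taken from dose–response curves. Values are from duplicate determinations differing by less than 5%.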

For data set [3], the system named is Mus musculus. Put plainly: Toxicity in mouse assessed as induction of mortality at 30 to 300 mg/kg, ip. The settings on record: in vivo. Further details: dose 30-300 mg/kg, route intraperitoneal. The format is organism-based.
In data set [4] the test system is HSC-4. The data set can be described thus: Cytotoxicity against human HSC4 cells after 24 hrs. It is filed as functional. The settings on record: HSC-4, 24 h. The method, boiled down:
as §2

Data set [5] can be described thus: Cytotoxicity against human HGF cells after 24 hrs. The settings on record: for CC50: hgf, 24 h. It is filed as cell-based. The method, boiled down: as §2
The nature of data set [6]: Cytotoxicity against human HPLF cells after 24 hrs. It is filed as cell-based. The settings on record: for CC50: hplf, 24 h. Put shortly:
as §2

A short description of data set [7]: Cytotoxicity against human HPC cells after 24 hrs. The format is cell-based. The settings on record: for CC50: hpc, 24 h. The method, boiled down: as §2
The subject of data set [8] is Mus musculus. The data set can be described thus: Neurotoxicity in mouse assessed at 30 to 300 mg/kg, ip after 4 hrs. The format is toxicity, organism-based. Further details: dose 30-300 mg/kg, route intraperitoneal. The settings on record: in vivo. The method, boiled down: as §1
Data set [9] concerns HSC-2. Put plainly: Cytotoxicity against human HSC2 cells after 24 hrs. The format is functional. The settings on record: HSC-2, 24 h. The method, boiled down: as §2
Data set [10] is described as follows: Partition coefficient, log P of the compound. It is filed as physicochemical. The settings on record: octanol/water.
In data set [11] the test system is HSC-4. The data set can be described thus: Selectivity index, ratio of CC50 for human normal cells to CC50 for human HSC4 cells. The format is functional. Put shortly:
(§3)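 The index is the average CC50 toward the three normal cell types (HGF, HPC, HPLF) divided by the CC50 toward the indicated malignant line.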

The subject of data set [12] is HSC-2. The data set can be described thus: Selectivity index, ratio of CC50 for human normal cells to CC50 for human HSC2 cells. It is filed as functional. The method, boiled down: as §3
Data set [13] concerns HL-60. The data set can be described thus: Selectivity index, ratio of CC50 for human normal cells to CC50 for human HL60 cells. It is filed as functional. Put shortly: as §3

Experimental findings from ChEMBL document CHEMBL1157649, “Cytotoxic 2-benzylidene-6-(nitrobenzylidene)cyclohexanones which display substantially greater toxicity for neoplasms than non-malignant cells” (Bioorg Med Chem, 2010) are described below.

What is called CC50 is the concentration that lowers cell viability or growth by half. A lower CC50 goes with harm at low concentration. Regarding `O=C1/C(=C/c2ccc(F)cc2)CCC/C1=C\c1ccccc1[N+](=O)[O-]`, the Activity entry in the data set on Mus musculus [1], in the data set on Mus musculus [3] and with Mus musculus [8] was “Non-toxic” each time. In addition, the 50% cytotoxic concentration (CC50) with HL-60 [2] was found to be 3 µM; with HSC-4 [4] it was 2.2 µM; in data set [5], 82 µM; in data set [6] it was 67 µM; in data set [7] it was 11 µM; in the data set with HSC-2 [9], 2.7 µM.
As a reminder, the logP is a log measure of how a compound divides between an organic and an aqueous phase. A lower logP goes with lower lipophilicity. For the molecule `O=C1/C(=C/c2ccc(F)cc2)CCC/C1=C\c1cccc([N+](=O)[O-])c1`, the CC50 with HL-60 [2] amounted to 1 µM; in the data set on HSC-4 [4], 2.5 µM; in [5] it was 42 µM; in data set [6] it was 36 µM; in [7], 38 µM; in the data set with HSC-2 [9], 2.2 µM. The Activity result with Mus musculus [3] is given as “Non-toxic”. The logP in [10] was 5.07.
As for `COc1cc(/C=C2\CCC/C(=C\c3ccc([N+](=O)[O-])cc3)C2=O)cc(OC)c1OC`, the CC50 in the data set with HL-60 [2] came out at 1.1 µM; in the data set with HSC-4 [4] it was 1.5 µM; with HSC-2 [9] it was 0.76 µM. In the data set with Mus musculus [3], the Activity result was “Non-toxic”. In addition, the cytotoxic concentration (CC50) at 24 h in data set [5] (HGF cells) was 336 µM; in data set [6] (HPLF cells), 378 µM; in data set [7] (HPC cells) it was 347 µM. Also, the “Selectivity Index” value in the data set with HSC-4 [11] was 236; with HSC-2 [12], 466; in the data set on HL-60 [13], 322. In addition, the logP in [10] was determined as 4.56.
For the molecule `O=C1/C(=C/c2ccc(Cl)cc2)CCC/C1=C\c1cccc([N+](=O)[O-])c1`, the half-maximal cytotoxic concentration (CC50) in the data set with HL-60 [2] stood at 3.2 µM; in the data set on HSC-4 [4], 2.3 µM; in data set [5], 39 µM; in data set [6], 38 µM; in data set [7], 18 µM; in the data set with HSC-2 [9], 2.2 µM. Besides, the “Selectivity Index” value in the data set with HSC-4 [11] is 14; in the data set with HSC-2 [12] it was 15; in the data set on HL-60 [13], 10. The molecule also registered a logP in [10] of 5.58.
Regarding `CN(C)c1ccc(/C=C2\CCC/C(=C\c3ccccc3[N+](=O)[O-])C2=O)cc1`, the CC50 (in the data set with HL-60 [2]; with HSC-4 [4]; in data set [5]; in data set [6]; in data set [7]; in the data set with HSC-2 [9]) was over 400 µM in each case. The “Selectivity Index” value with HSC-4 [11], with HSC-2 [12] and with HL-60 [13] was 1 each time. The molecule further yielded a logP in data set [10] of 4.8.
`Cc1ccc(/C=C2\CCC/C(=C\c3ccccc3[N+](=O)[O-])C2=O)cc1`: the half-maximal cytotoxic concentration (CC50) in the data set on HL-60 [2] was 11 µM; with HSC-4 [4] it was 40 µM; in [5], over 400 µM; in data set [6] it was over 400 µM; in [7] it was over 400 µM; in the data set with HSC-2 [9], 11 µM. The “Selectivity Index” value in the data set on HSC-4 [11] was over 10; in the data set with HSC-2 [12] it was over 36; in the data set with HL-60 [13] it was over 36. The molecule also gave a lipophilicity (logP) in data set [10] of 5.15.
Take `Cc1ccc(/C=C2\CCC/C(=C\c3ccc([N+](=O)[O-])cc3)C2=O)cc1`: the CC50 with HL-60 [2] was 27 µM; with HSC-4 [4], 13 µM; in data set [5] it was over 400 µM; in data set [6], 348 µM; in [7] it was 92 µM; with HSC-2 [9], 6.6 µM. The Activity entry with Mus musculus [3] is listed as “Non-toxic”. For the same molecule, the “Selectivity Index” value is over 22 with HSC-4 [11], over 42 in the data set with HSC-2 [12] and over 10 in the data set with HL-60 [13]. Besides, the log partition coefficient (logP) in [10] came out at 5.38.
On to `COc1cc(OC)c(OC)cc1/C=C1\CCC/C(=C\c2ccc([N+](=O)[O-])cc2)C1=O`, for which the CC50 was 400 µM with HL-60 [2]; 250 µM in the data set on HSC-4 [4]; over 400 µM in data set [5]; over 400 µM in data set [6]; over 400 µM in [7]; 67 µM in the data set on HSC-2 [9]. The Activity entry in the data set with Mus musculus [3] was “Non-toxic”. For the same molecule, the results for the “Selectivity Index” value in the data set on HSC-4 [11], with HSC-2 [12] and with HL-60 [13] were over 1.6, over 6 and 1, respectively.
For the molecule `COc1ccc(/C=C2\CCC/C(=C\c3cccc([N+](=O)[O-])c3)C2=O)cc1`, the CC50 is 7.2 µM in the data set on HL-60 [2]; 11 µM in the data set with HSC-4 [4]; over 400 µM in [5]; 354 µM in data set [6]; 33 µM in [7]; 4.8 µM in the data set on HSC-2 [9]. For the same molecule, in the data set with Mus musculus [3], the Activity entry is recorded as “Non-toxic”. Also, the “Selectivity Index” value in the data set with HSC-4 [11] is reported as over 24; in the data set on HSC-2 [12] it was over 55; in the data set with HL-60 [13], over 36. This molecule showed a logP in data set [10] of 4.96.
On to `O=C1CCCC/C1=C\c1ccccc1[N+](=O)[O-]`, for which the half-maximal cytotoxic concentration (CC50) in the data set with HL-60 [2] was 27 µM; with HSC-4 [4], 29 µM; in data set [5], 218 µM; in data set [6], 103 µM; in [7] it was 117 µM; with HSC-2 [9], 28 µM. In addition, the Activity entry in the data set with Mus musculus [3] was “Non-toxic”. In addition, the “Selectivity Index” value in the data set on HSC-4 [11] came to 5; in the data set with HSC-2 [12], 5.2; with HL-60 [13], 5.4.
On to `O=C1/C(=C/c2ccccc2)CCC/C1=C\c1cccc([N+](=O)[O-])c1`, for which the CC50 with HL-60 [2] turned out to be 3 µM; in the data set with HSC-4 [4] it was 2.4 µM; in [5], 25 µM; in data set [6], 18 µM; in data set [7], 14 µM; in the data set with HSC-2 [9], 3.7 µM. In the data set with Mus musculus [3], the Activity entry is listed as “Non-toxic”. For the same molecule, the “Selectivity Index” value in the data set on HSC-4 [11] is on record as 7.9; with HSC-2 [12] it was 5.1; in the data set on HL-60 [13], 6.3. Also, the logP in data set [10] was determined as 4.9.
In the case of `CN(C)c1ccc(/C=C2\CCC/C(=C\c3cccc([N+](=O)[O-])c3)C2=O)cc1`, the CC50 is 30 µM with HL-60 [2]; 71 µM in the data set on HSC-4 [4]; over 400 µM in data set [5]; over 400 µM in data set [6]; over 400 µM in data set [7]; 32 µM in the data set on HSC-2 [9]. Also, the Activity result in the data set with Mus musculus [3] is given as “Non-toxic”. In data set [10], the logP came out at 5.
Turning to `O=C1/C(=C/c2ccc(F)cc2)CCC/C1=C\c1ccc([N+](=O)[O-])cc1`, the CC50 is 32 µM in the data set on HL-60 [2]; 15 µM with HSC-4 [4]; 326 µM in data set [5]; over 400 µM in data set [6]; over 400 µM in data set [7]; 19 µM in the data set with HSC-2 [9]. In addition, in the data set on Mus musculus [3], the Activity entry was “Non-toxic”. The logP in data set [10] came out at 5.09.
With `O=C1CCCC/C1=C\c1cccc([N+](=O)[O-])c1`, the CC50 with HL-60 [2] came out at 5.8 µM; with HSC-4 [4], 18 µM; in data set [5], 74 µM; in [6] it was 56 µM; in [7] it was 49 µM; with HSC-2 [9], 6.6 µM. Besides, the Activity result in the data set with Mus musculus [3] was “Non-toxic”. The results for the “Selectivity Index” value in the data set with HSC-4 [11], in the data set on HSC-2 [12] and in the data set on HL-60 [13] were 3.3, 9.1 and 10, respectively.
In the case of `CN(C)c1ccc(/C=C2\CCC/C(=C\c3ccc([N+](=O)[O-])cc3)C2=O)cc1`, the cytotoxic concentration (CC50) with HL-60 [2] was over 400 µM; with HSC-4 [4], over 400 µM; in data set [5], over 400 µM; in data set [6] it was over 400 µM; in data set [7] it was over 400 µM; in the data set with HSC-2 [9] it was 11 µM. In the data set on Mus musculus [3], the Activity entry was “Non-toxic”. Further, in data set [10], the logP was 5.03.
